In ChEMBL document CHEMBL4321796, “Proteolysis Targeting Chimeras for the Selective Degradation of Mcl-1/Bcl-2 Derived from Nonselective Target Binding Ligands” (J Med Chem, 2019):
Activity calls are given as the source filed them. The calls are words filed in the database; no cut-off is given here.

Key:
[1] = test system: HeLa; test: Induction of CRBN-mediated tubulin degradation in human HeLa cells at 10 uM incubated for 12 hrs by Western blot analysis; format: cell-based
How it was run: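 HeLa cells (DMEM, 10% FBS, 37 °C, 5% CO2) treated 12 h with compound (10 µM, or 0–10 µM gradient; time course 0–24 h at 10 µM). Lysis in NP-40 buffer with protease inhibitors, equal protein loaded for SDS-PAGE and immunoblotting. Bands quantified relative to DMSO control. n=3 independent samples.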

[2] = target: T1, Protein cereblon/Apoptosis regulator Bcl-2 (Homo sapiens, UniProt P10415+Q96SW2); test: Induction of CRBN-mediated Bcl-2 degradation in human HeLa cells assessed as relative abundance at 10 uM measured at 20 hrs by Western blot analysis (reference value: 1); format: cell-based
How it was run: (§1)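 HeLa cells in DMEM with 10% FBS, exposed to 10 µM compound over a 0–24 h time course. Mcl-1 and Bcl-2 detected by immunoblot (NP-40 lysis, BCA-equalized SDS-PAGE, PVDF, ECL) and quantified relative to DMSO control; mean ± s.d., n=3 independent samples.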
Target sequence in this assay (P10415 whole entry, looked up): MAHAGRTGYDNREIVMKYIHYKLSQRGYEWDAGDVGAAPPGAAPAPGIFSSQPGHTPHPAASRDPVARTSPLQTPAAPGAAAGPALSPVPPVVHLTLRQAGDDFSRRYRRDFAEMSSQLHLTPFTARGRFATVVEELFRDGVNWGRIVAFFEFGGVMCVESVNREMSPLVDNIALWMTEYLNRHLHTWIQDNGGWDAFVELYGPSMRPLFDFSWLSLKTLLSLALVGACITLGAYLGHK
Target sequence in this assay (Q96SW2 whole entry, looked up): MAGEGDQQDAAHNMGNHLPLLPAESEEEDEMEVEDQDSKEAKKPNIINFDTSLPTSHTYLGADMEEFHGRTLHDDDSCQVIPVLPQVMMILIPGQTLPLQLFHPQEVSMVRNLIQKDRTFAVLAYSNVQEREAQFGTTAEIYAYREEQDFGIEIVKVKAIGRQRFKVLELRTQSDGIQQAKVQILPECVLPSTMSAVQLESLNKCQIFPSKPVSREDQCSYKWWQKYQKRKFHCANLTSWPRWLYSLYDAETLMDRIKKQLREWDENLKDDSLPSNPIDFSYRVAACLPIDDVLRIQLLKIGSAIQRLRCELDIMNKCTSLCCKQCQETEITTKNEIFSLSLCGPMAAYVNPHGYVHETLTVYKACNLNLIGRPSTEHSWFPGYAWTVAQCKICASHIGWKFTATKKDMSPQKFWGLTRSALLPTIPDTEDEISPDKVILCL

[3] = target: T2, Protein cereblon/Induced myeloid leukemia cell differentiation protein Mcl-1 (Homo sapiens, UniProt Q07820+Q96SW2); test: Induction of CRBN-mediated Mcl-1 degradation in human HeLa cells assessed as relative abundance at 10 uM measured at 20 hrs by Western blot analysis (reference value: 1); format: cell-based; how it was run: as §1
[4] = target: T1, Protein cereblon/Apoptosis regulator Bcl-2; test: Induction of CRBN-mediated Bcl-2 degradation in human HeLa cells at 10 uM pretreated with CRBN inhibitor pomalidomide followed by compound addition by Western blot analysis; format: cell-based
Target sequence in this assay (P10415 whole entry, looked up): as the sequence (P10415 whole entry, looked up) above
Target sequence in this assay (Q96SW2 whole entry, looked up): as the sequence (Q96SW2 whole entry, looked up) above

[5] = target: T1, Protein cereblon/Apoptosis regulator Bcl-2; test: Induction of CRBN-mediated Bcl-2 degradation in human HeLa cells assessed as reduction in Bcl-2 level at 1 uM after 12 hrs by Western blot analysis relative to control; format: cell-based; parameters: scale not given: the % may be the effect or the level left
Target sequence in this assay (P10415 whole entry, looked up): as the sequence (P10415 whole entry, looked up) above
Target sequence in this assay (Q96SW2 whole entry, looked up): as the sequence (Q96SW2 whole entry, looked up) above

[6] = target: T1, Protein cereblon/Apoptosis regulator Bcl-2; test: Induction of CRBN-mediated Bcl-2 degradation in human HeLa cells assessed as relative abundance at 10 uM after 12 hrs by Western blot analysis (reference value: 1); format: cell-based
Target sequence in this assay (P10415 whole entry, looked up): as the sequence (P10415 whole entry, looked up) above
Target sequence in this assay (Q96SW2 whole entry, looked up): as the sequence (Q96SW2 whole entry, looked up) above

[7] = target: Apoptosis regulator Bcl-2 (Homo sapiens, UniProt P10415); test: Inhibition of biotinylated Bim peptide (81 to 106 residues) binding to His-tagged human Bcl-2 expressed in Escherichia coli BL21 (DE3) cells preincubated for 1 hr followed by biotinylated Bim peptide addition measured after 2 hrs by ELISA
How it was run: (§2)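 Inhibitor serially diluted (100–0.1 µM) from 10 mM DMSO stock, preincubated 1 h with 200 nM His-tagged protein in PBS (final DMSO 4%), then added 2 h to streptavidin plates holding biotin-Bim (plated at 0.09 mg/mL). Incubations at 4 °C. Detection with HRP anti-His, TMB 30 min, H2SO4 stop, A450. IC50 averaged from three independent experiments, with SD.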

[8] = target: T2, Protein cereblon/Induced myeloid leukemia cell differentiation protein Mcl-1; test: Induction of CRBN-mediated Mcl-1 degradation in human HeLa cells assessed as relative abundance at 3 uM after 12 hrs by Western blot analysis (reference value: 1); format: cell-based
[9] = target: T1, Protein cereblon/Apoptosis regulator Bcl-2; test: Induction of CRBN-mediated Bcl-2 degradation in human HeLa cells assessed as relative abundance at 10 uM measured at 2 hrs by Western blot analysis (reference value: 1); format: cell-based; how it was run: as §1
Target sequence in this assay (P10415 whole entry, looked up): as the sequence (P10415 whole entry, looked up) above
Target sequence in this assay (Q96SW2 whole entry, looked up): as the sequence (Q96SW2 whole entry, looked up) above

[10] = target: Protein cereblon/E3 ubiquitin-protein ligase Mdm2 (Homo sapiens) (UniProt Q00987+Q96SW2); test: Induction of CRBN-mediated MDM2 degradation in human HeLa cells at 10 uM incubated for 12 hrs by Western blot analysis; format: cell-based
[11] = target: T1, Protein cereblon/Apoptosis regulator Bcl-2; test: Induction of CRBN-mediated Bcl-2 degradation in human HeLa cells at 10 uM pretreated with proteasome inhibitor MG-132 followed by compound addition by Western blot analysis; format: cell-based
Target sequence in this assay (P10415 whole entry, looked up): as the sequence (P10415 whole entry, looked up) above
Target sequence in this assay (Q96SW2 whole entry, looked up): as the sequence (Q96SW2 whole entry, looked up) above

[12] = target: T2, Protein cereblon/Induced myeloid leukemia cell differentiation protein Mcl-1; test: Induction of CRBN-mediated Mcl-1 degradation in human HeLa cells assessed as relative abundance at 0.1 uM after 12 hrs by Western blot analysis (reference value: 1); format: cell-based
[13] = target: T1, Protein cereblon/Apoptosis regulator Bcl-2; test: Induction of CRBN-mediated Bcl-2 degradation in human HeLa cells assessed as relative abundance at 0.1 uM after 12 hrs by Western blot analysis (reference value: 1); format: cell-based
[14] = target: T2, Protein cereblon/Induced myeloid leukemia cell differentiation protein Mcl-1; test: Induction of CRBN-mediated Mcl-1 degradation in human HeLa cells assessed as relative abundance at 10 uM after 12 hrs by Western blot analysis (reference value: 1); format: cell-based
[15] = target: T1, Protein cereblon/Apoptosis regulator Bcl-2; test: Induction of CRBN-mediated Bcl-2 degradation in human HeLa cells assessed as relative abundance at 1 uM after 12 hrs by Western blot analysis (reference value: 1); format: cell-based
[16] = target: T1, Protein cereblon/Apoptosis regulator Bcl-2; test: Induction of CRBN-mediated Bcl-2 degradation in human HeLa cells assessed as reduction in Bcl-2 level at 10 uM after 12 hrs by Western blot analysis relative to control; format: cell-based; parameters: scale not given: the % may be the effect or the level left
[17] = target: T1, Protein cereblon/Apoptosis regulator Bcl-2; test: Induction of CRBN-mediated Bcl-2 degradation in human HeLa cells measured at 12 hrs by Western blot analysis; format: cell-based
Target sequence in this assay (P10415 whole entry): as the sequence (P10415 whole entry, looked up) above
Target sequence in this assay (Q96SW2 whole entry): as the sequence (Q96SW2 whole entry, looked up) above

[18] = target: T1, Protein cereblon/Apoptosis regulator Bcl-2; test: Induction of CRBN-mediated Bcl-2 degradation in human HeLa cells assessed as relative abundance at 10 uM measured at 16 hrs by Western blot analysis (reference value: 1); format: cell-based; how it was run: as §1
[19] = target: T1, Protein cereblon/Apoptosis regulator Bcl-2; test: Protac activity at CRBN/Bcl-2 in human HeLa cell lysates assessed as ternary complex formation by Western blot analysis based pull-down assay; format: subcellular; conditions: Lysate
How it was run: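 HeLa lysate (25×10^6 cells, 1% Triton X-100 IP buffer), 1 mg total protein, incubated overnight with 1 µg CRBN antibody across a compound concentration gradient. Capture on protein A+G agarose, three Triton washes, boiled in loading buffer. Mcl-1, Bcl-2 and CRBN detected by immunoblotting. n=3 independent samples.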

[20] = target: T2, Protein cereblon/Induced myeloid leukemia cell differentiation protein Mcl-1; test: Induction of CRBN-mediated Mcl-1 degradation in human HeLa cells assessed as relative abundance at 10 uM measured at 24 hrs by Western blot analysis (reference value: 1); format: cell-based; how it was run: as §1
[21] = target: T2, Protein cereblon/Induced myeloid leukemia cell differentiation protein Mcl-1; test: Induction of CRBN-mediated Mcl-1 degradation in human HeLa cells assessed as relative abundance at 1 uM after 12 hrs by Western blot analysis (reference value: 1); format: cell-based
[22] = target: T2, Protein cereblon/Induced myeloid leukemia cell differentiation protein Mcl-1; test: Induction of CRBN-mediated Mcl-1 degradation in human HeLa cells assessed as relative abundance at 10 uM measured at 16 hrs by Western blot analysis (reference value: 1); format: cell-based; how it was run: as §1
[23] = target: Induced myeloid leukemia cell differentiation protein Mcl-1 (Homo sapiens, UniProt Q07820); test: Inhibition of biotinylated Bim peptide (81 to 106 residues) binding to His-tagged human Mcl-1 expressed in Escherichia coli BL21 (DE3) cells preincubated for 1 hr followed by biotinylated Bim peptide addition measured after 2 hrs by ELISA; how it was run: as §2
[24] = target: T2, Protein cereblon/Induced myeloid leukemia cell differentiation protein Mcl-1; test: Induction of CRBN-mediated Mcl-1 degradation in human HeLa cells assessed as relative abundance at 10 uM measured at 2 hrs by Western blot analysis (reference value: 1); format: cell-based; how it was run: as §1
[25] = target: T2, Protein cereblon/Induced myeloid leukemia cell differentiation protein Mcl-1; test: Induction of CRBN-mediated Mcl-1 degradation in human HeLa cells assessed as relative abundance at 0.3 uM after 12 hrs by Western blot analysis (reference value: 1); format: cell-based
[26] = target: T1, Protein cereblon/Apoptosis regulator Bcl-2; test: Induction of CRBN-mediated Bcl-2 degradation in human HeLa cells assessed as relative abundance at 3 uM after 12 hrs by Western blot analysis (reference value: 1); format: cell-based
[27] = target: T1, Protein cereblon/Apoptosis regulator Bcl-2; test: Induction of CRBN-mediated Bcl-2 degradation in human HeLa cells at 10 uM by Western blot analysis; format: cell-based; conditions: TDE = time-dependent effect
[28] = target: T2, Protein cereblon/Induced myeloid leukemia cell differentiation protein Mcl-1; test: Induction of CRBN-mediated Mcl-1 degradation in human HeLa cells assessed as relative abundance at 10 uM measured at 4 hrs by Western blot analysis (reference value: 1); format: cell-based; how it was run: as §1
[29] = target: Protein cereblon/Bcl-2-like protein 1 (Homo sapiens) (UniProt Q07817+Q96SW2); test: Induction of CRBN-mediated Bcl-xl degradation in human HeLa cells at 10 uM incubated for 12 hrs by Western blot analysis; format: cell-based
[30] = target: T1, Protein cereblon/Apoptosis regulator Bcl-2; test: Induction of CRBN-mediated Bcl-2 degradation in human HeLa cells after 12 hrs by Western blot analysis; format: cell-based
[31] = target: T2, Protein cereblon/Induced myeloid leukemia cell differentiation protein Mcl-1; test: Induction of CRBN-mediated Mcl-1 degradation in human HeLa cells assessed as relative abundance at 10 uM measured at 8 hrs by Western blot analysis (reference value: 1); format: cell-based; how it was run: as §1
[32] = target: T1, Protein cereblon/Apoptosis regulator Bcl-2; test: Induction of CRBN-mediated Bcl-2 degradation in human HeLa cells assessed as relative abundance at 10 uM measured at 4 hrs by Western blot analysis (reference value: 1); format: cell-based; how it was run: as §1
[33] = target: T1, Protein cereblon/Apoptosis regulator Bcl-2; test: Induction of CRBN-mediated Bcl-2 degradation in human HeLa cells assessed as relative abundance at 10 uM measured at 8 hrs by Western blot analysis (reference value: 1); format: cell-based; how it was run: as §1
[34] = target: T1, Protein cereblon/Apoptosis regulator Bcl-2; test: Induction of CRBN-mediated Bcl-2 degradation in human HeLa cells assessed as relative abundance at 10 uM measured at 24 hrs by Western blot analysis (reference value: 1); format: cell-based; how it was run: as §1
[35] = target: T1, Protein cereblon/Apoptosis regulator Bcl-2; test: Induction of CRBN-mediated Bcl-2 degradation in human HeLa cells assessed as relative abundance at 0.3 uM after 12 hrs by Western blot analysis (reference value: 1); format: cell-based
[36] = target: T1, Protein cereblon/Apoptosis regulator Bcl-2; test: Induction of CRBN-mediated Bcl-2 degradation in human HeLa cells at 10 uM pretreated with Bcl-2 inhibitor Nap-1 followed by compound addition by Western blot analysis; format: cell-based

T2 sequence (Q07820 whole entry, looked up): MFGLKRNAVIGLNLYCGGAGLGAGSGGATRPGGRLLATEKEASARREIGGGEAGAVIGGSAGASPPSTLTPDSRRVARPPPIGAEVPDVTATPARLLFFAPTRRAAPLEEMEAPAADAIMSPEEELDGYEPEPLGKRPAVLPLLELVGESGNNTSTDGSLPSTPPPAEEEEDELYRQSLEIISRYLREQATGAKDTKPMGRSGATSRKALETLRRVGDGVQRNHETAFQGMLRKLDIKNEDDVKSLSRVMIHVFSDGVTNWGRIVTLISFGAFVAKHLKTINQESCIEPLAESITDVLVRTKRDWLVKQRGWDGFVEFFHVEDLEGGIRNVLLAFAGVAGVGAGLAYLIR
T2 sequence (Q96SW2 whole entry, looked up): as the sequence (Q96SW2 whole entry, looked up) above
Chain of Protein cereblon/E3 ubiquitin-protein ligase Mdm2 (Homo sapiens) (Q00987 whole entry, looked up): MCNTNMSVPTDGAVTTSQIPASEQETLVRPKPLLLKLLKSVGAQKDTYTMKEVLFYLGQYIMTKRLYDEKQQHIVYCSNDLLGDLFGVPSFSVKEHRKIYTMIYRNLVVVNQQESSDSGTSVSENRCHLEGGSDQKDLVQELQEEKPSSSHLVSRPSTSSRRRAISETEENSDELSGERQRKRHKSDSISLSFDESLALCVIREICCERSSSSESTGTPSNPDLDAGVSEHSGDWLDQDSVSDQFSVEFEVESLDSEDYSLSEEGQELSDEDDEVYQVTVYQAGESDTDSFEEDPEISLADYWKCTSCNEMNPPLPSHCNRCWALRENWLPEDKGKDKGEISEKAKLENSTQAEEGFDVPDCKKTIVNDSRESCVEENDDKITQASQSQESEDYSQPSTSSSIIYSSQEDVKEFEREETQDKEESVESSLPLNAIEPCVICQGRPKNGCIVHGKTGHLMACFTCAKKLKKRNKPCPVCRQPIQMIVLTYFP
Chain of Protein cereblon/E3 ubiquitin-protein ligase Mdm2 (Homo sapiens) (Q96SW2 whole entry, looked up): as the sequence (Q96SW2 whole entry, looked up) above
Chain of Induced myeloid leukemia cell differentiation protein Mcl-1 (Q07820 whole entry, the tested form may be a part): as the sequence (Q07820 whole entry, looked up) above
Chain of Apoptosis regulator Bcl-2 (P10415 whole entry, the tested form may be a part): as the sequence (P10415 whole entry, looked up) above
Chain of Protein cereblon/Bcl-2-like protein 1 (Homo sapiens) (Q07817 whole entry, looked up): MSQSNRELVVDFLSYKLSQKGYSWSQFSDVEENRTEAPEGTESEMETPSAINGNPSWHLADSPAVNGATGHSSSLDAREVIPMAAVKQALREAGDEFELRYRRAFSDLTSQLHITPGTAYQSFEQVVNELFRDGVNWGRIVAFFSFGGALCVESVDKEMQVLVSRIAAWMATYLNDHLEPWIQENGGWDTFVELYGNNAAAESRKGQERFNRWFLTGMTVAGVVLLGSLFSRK
Chain of Protein cereblon/Bcl-2-like protein 1 (Homo sapiens) (Q96SW2 whole entry, looked up): as the sequence (Q96SW2 whole entry, looked up) above

fold change (FC) [2]: 1
fold change (FC) [3]: 1
Activity [4]: inactive
Activity [5]: 10%
fold change (FC) [6]: 0.1
IC50 [7]: 4.94 µM
fold change (FC) [8]: 1.2
fold change (FC) [9]: 0.8
Activity [10]: inactive
Activity [11]: inactive
fold change (FC) [12]: 1
fold change (FC) [13]: 1
fold change (FC) [14]: 0.9 to 1
fold change (FC) [15]: 0.9
Activity [16]: 90%
DC50 [17]: 3 µM
fold change (FC) [18]: 0.7
Activity [19]: Dose-dependent effect
fold change (FC) [20]: 0.8
fold change (FC) [21]: 1
fold change (FC) [22]: 1.1
IC50 [23]: 11.8 µM
fold change (FC) [24]: 1.1
fold change (FC) [25]: 1
fold change (FC) [26]: 0.5
Activity [27]: Tde
fold change (FC) [28]: 1
Activity [29]: inactive
Activity [30]: Dose-dependent effect
fold change (FC) [31]: 1
fold change (FC) [32]: 0.6
fold change (FC) [33]: 0.3
fold change (FC) [34]: 1
fold change (FC) [35]: 0.9
Activity [36]: inactive
SMILES: O=C(CCCCC(=O)NCCN1C(=O)c2cccc3c(Sc4ccc(Br)cc4)ccc(c23)C1=O)NCCOCCOCCNc1cccc2c1C(=O)N(C1CCC(=O)NC1=O)C2=O (stereo unspecified)
Activity [1]: inactive
